The results in this text go back to ChEMBL document CHEMBL1135972 (J Med Chem, 2002).

Data set [1] relates to WIL2. Briefly: Growth inhibitory activity against human lymphoblastoid W1L2 cell line. Format: functional, cell-based. The method in brief: (§1)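 IC50 read by cell counting. For the folate-rescue arm, W1L2 medium carried 10 μM thymidine plus 50 μM hypoxanthine. Values are mean ± SD or individual results.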
Data set [2] is described as follows: Growth inhibitory activity against human lymphoblastoid W1L2:R865 cell line. It is filed as functional, cell-based. A digest of the protocol: as §1
The subject of data set [3] is WIL2. The data set can be described thus: Growth inhibitory activity against human lymphoblastoid W1L2 cell line in presence of 10 uM thymidine/50 uM hypoxanthine. Format: functional, cell-based. A digest of the protocol:
as §1

Data set [4] can be described thus: Solubility at pH 6.0 was determined. Format: physicochemical. The following applies: buffer. A digest of the protocol:
(§2)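 About 2 mg solid shaken 18 h at 25 °C in the dark, then settled 30 min. pH rechecked (±0.2, readjusted, then 60 min re-equilibration). Centrifuged 1000g 15 min, 0.2 μm filtered, diluted 1:1 with MeCN. Assayed by RP18 HPLC, UV 295 nm, against a 3-point standard curve.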

A short description of data set [5]: Solubility at pH 7.4 was determined. It is filed as physicochemical. The conditions noted are these: buffer. The method in brief:
as §2

A short description of data set [6]: Solubility at pH 7.4. It is filed as physicochemical. The following applies: buffer. The method in brief: as §2
Data set [7] in a line: Solubility at pH 6.0. Format: physicochemical. The conditions noted are these: buffer. The method in brief: as §2
The test system of a further data set is Proteasome. The data set can be described thus: Chymotryptic inhibitory activity against 26S proteasome. Format: functional, subcellular.

Converted amounts (≈) assume the structure as drawn.

By IC50 is commonly meant the concentration needed to halve the response being measured. Regarding `C#CCN(Cc1cc2c(=O)n(C)c(CN(CC)CC)nc2cc1Cl)c1ccc(C(=O)NCc2cccnc2)cc1`, the concentration for half-maximal inhibition (IC50) in the data set on WIL2 [1] is 0.71 nM; in data set [2] it was more than 50000 nM; in the data set with WIL2 [3], 0.73 nM.

Usually solubility stands for how much of the substance goes into solution per volume. A low value points to little dissolved substance. For `C#CCN(Cc1cc2c(=O)n(C)c(CN3CCN(CC)CC3)nc2cc1Cl)c1ccc(C(=O)NCc2cccnc2)cc1`, the solubility in data set [4] stood at 1760 µM (≈ 1060 µg/mL); in data set [5] it was 286 µM (≈ 171 µg/mL). Also, the IC50 with WIL2 [1] is 0.78 nM; in data set [2], 22000 nM; with WIL2 [3], 0.78 nM.

As for `C#CCN(Cc1cc2c(=O)n(C)c(CN3CCN(c4ccccc4)CC3)nc2cc1Cl)c1ccc(C(=O)NCc2cccnc2)cc1`, the solubility worked out at 23 µM (≈ 14.9 µg/mL) in data set [4] and 5 µM (≈ 3.23 µg/mL) in data set [5]. The figures for the IC50 (in the data set with WIL2 [1]; in data set [2]; with WIL2 [3]) were 7.2 nM, 940 nM and 5.4 nM, respectively.

For the compound `C#CCN(Cc1cc2c(=O)n(CC(=O)N(CC)CC)c(CN3CCCCC3)nc2cc1Cl)c1ccc(C(=O)NCc2cccnc2)cc1`, the solubility in data set [4] and in data set [5] was 2 µM (≈ 1.34 µg/mL) each time. The IC50 worked out at 9.4 nM in the data set with WIL2 [1], 19000 nM in data set [2] and 8.4 nM in the data set with WIL2 [3].

For `C#CCN(Cc1cc2c(=O)n(C)c(CN3CCN(CCO)CC3)nc2cc1Cl)c1ccc(C(=O)NCc2cccnc2)cc1`, the solubility in data set [4] worked out at 992 µM (≈ 609 µg/mL); in data set [5] it was 75 µM (≈ 46.1 µg/mL). The IC50 with WIL2 [1] was 7 nM; in data set [2], 22000 nM; in the data set with WIL2 [3], 7.1 nM.

`C#CCN(Cc1cc2c(O)nc(C)nc2cc1Br)c1ccc(C(=O)NCc2cccnc2)cc1`: the values for the IC50 (in the data set with WIL2 [1]; in data set [2]; in the data set on WIL2 [3]) were 2.8 nM, 610 nM and 2.2 nM, respectively. For the same compound, the solubility in data set [6] was 2.3 µM (≈ 1.19 µg/mL); in data set [7], less than 1 µM.

For the compound `C#CCN(Cc1cc2c(=O)n(C)c(CN3CCN(C)CC3)nc2cc1Cl)c1ccc(C(=O)NCc2cccnc2)cc1`, the solubility in data set [4] was 636 µM (≈ 372 µg/mL); in data set [5] it was 146 µM (≈ 85.3 µg/mL). Moreover, the concentration for half-maximal inhibition (IC50) in the data set with WIL2 [1] came to 0.49 nM; in data set [2], 13000 nM; with WIL2 [3], 0.32 nM; in the data set on Proteasome it was 3000 nM.

In the case of `C#CCN(Cc1cc2c(=O)n(C)c(CN3CCCC3)nc2cc1Cl)c1ccc(C(=O)NCc2cccnc2)cc1`, the IC50 was 0.7 nM with WIL2 [1], 24000 nM in data set [2] and 0.76 nM in the data set with WIL2 [3].

In the case of `C#CCN(Cc1cc2c(=O)n(C)c(CN3CCCCC3)nc2cc1Cl)c1ccc(C(=O)NCCCn2cncn2)cc1`, the results for the solubility in data set [4] and in data set [5] were 80 µM (≈ 47 µg/mL) and 6 µM (≈ 3.52 µg/mL), respectively. The IC50 worked out at 840 nM in the data set on WIL2 [1], 20000 nM in data set [2] and 800 nM with WIL2 [3].

`C#CCN(Cc1cc2c(=O)n(CC(=O)N3CCCCC3)c(CN3CCCCC3)nc2cc1Cl)c1ccc(C(=O)NCc2cccnc2)cc1`: the IC50 in the data set on WIL2 [1] is 8.4 nM; in data set [2], more than 50000 nM; in the data set with WIL2 [3], 7.4 nM.

`C#CCN(Cc1cc2c(=O)n(CC(=O)OC)c(CN3CCCCC3)nc2cc1Cl)c1ccc(C(=O)NCc2cccnc2)cc1`: the values for the IC50 (in the data set on WIL2 [1]; in data set [2]; with WIL2 [3]) were 11 nM, 23000 nM and 9.6 nM, respectively.

For the compound `C#CCN(Cc1cc2c(=O)n(C)c(CN3CCCCC3)nc2cc1Cl)c1ccc(C(=O)NCc2cccnc2)cc1`, the IC50 with WIL2 [1] was found to be 0.8 nM; in data set [2], 14000 nM; with WIL2 [3], 0.78 nM.

In the case of `C#CCN(Cc1cc2c(=O)n(C)c(CN3CCC[C@H]3C(=O)OC)nc2cc1Cl)c1ccc(C(=O)NCc2cccnc2)cc1`, the IC50 in the data set on WIL2 [1] turned out to be 18 nM; in data set [2] it was 24000 nM; in the data set on WIL2 [3] it was 14 nM.

Turning to `C#CCN(Cc1cc2c(=O)n(C)c(CN3CCOCC3)nc2cc1Cl)c1ccc(C(=O)NCc2cccnc2)cc1`, the solubility came out at 3 µM (≈ 1.71 µg/mL) in data set [4] and 2 µM (≈ 1.14 µg/mL) in data set [5]. Besides, the IC50 in the data set on WIL2 [1] came to 2 nM; in data set [2], 19000 nM; with WIL2 [3], 2 nM.

With `C#CCN(Cc1cc2c(=O)n(C)c(CN3CCN(C)CC3)nc2cc1Cl)c1ccc(C(=O)NCCCn2ccnc2)cc1`, the solubility in data set [4] turned out to be 934 µM (≈ 561 µg/mL); in data set [5], 96 µM (≈ 57.7 µg/mL). For the same compound, the values for the IC50 (with WIL2 [1]; in data set [2]; in the data set with WIL2 [3]) were 2.1 nM, 18000 nM and 2.3 nM, respectively.

Take `C#CCN(Cc1cc2c(=O)n(C)c(CN3CCC(O)CC3)nc2cc1Cl)c1ccc(C(=O)NCc2cccnc2)cc1`: the solubility in data set [4] is 2 µM (≈ 1.17 µg/mL); in data set [5] it was 0.5 µM (≈ 0.293 µg/mL). Besides, the IC50 in the data set on WIL2 [1] came to 0.72 nM; in data set [2] it was 18000 nM; in the data set with WIL2 [3], 0.7 nM.
